Data set [1] in a line: Prodrug conversion assessed as 1 - [ S ] - ( Ch l o r ome t h y l ) - 5 - h y d r o x y - 3 - { { 5 - [ 5 - ( 3 -methyldithiopropionyl)indol-2-yl-carbonyl amino]indole-2-yl}- carbonyl}-1,2-dihydro-3H-benz[e]indole formation in presence of rabbit intestine alkaline phosphatase at pH 7.4. The class given is physicochemical. The conditions noted are these: in vitro.
A short description of data set [2]: Solubility in toluene at 1.5 mg sonicated for 45 mins followed by centrifugation for 45 mins by UV/Vis spectroscopy. Type of data set: physicochemical. The note with it: 0.75 h. The procedure, abridged: (§1)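 Solid compound (~1.5 mg) in the stated solvent was sonicated 45 min, then centrifuged at 1400g for 45 min. The supernatant concentration was read by UV/vis at 340 nm, using ε = 41500 M⁻¹ cm⁻¹ for the free phenols and 34500 M⁻¹ cm⁻¹ for the phosphate prodrugs (pH 7.0 values).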

The nature of data set [3]: Solubility in water containing 5% acetone at 1.5 mg sonicated for 45 mins followed by centrifugation for 45 mins by UV/Vis spectroscopy. The class given is physicochemical. The note with it: 0.75 h.
Data set [4] is described as follows: Solubility of the compound in 10% DMA and 90% buffer at pH 7 at 1.5 mg sonicated for 45 mins followed by centrifugation for 45 mins by UV/Vis spectroscopy. The class given is physicochemical. The procedure, abridged: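 About 1.5 mg of compound is sonicated for 45 min in pH 7.0 buffer containing 10% or 20% DMA, then centrifuged at 1400g for 45 min. Supernatant concentration is read by UV/vis at 340 nm. ε at pH 7.0 is 41500 M⁻¹ cm⁻¹ for DC1–SR₂ compounds and 34500 M⁻¹ cm⁻¹ for phosphate prodrugs.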

Data set [5] can be described thus: Prodrug activation assessed as enzyme-mediated compound dephosphorylation in presence of bovine alkaline phosphatase P8361 at pH 7.4 by HPLC. The note with it: cattle, isolated protein.
Data set [6] is described as follows: Solubility in DMSO at 1.5 mg sonicated for 45 mins followed by centrifugation for 45 mins by UV/Vis spectroscopy. The note with it: 0.75 h. The class given is physicochemical. The essentials: as §1
A short description of data set [7]: Prodrug activation assessed as enzyme-mediated compound dephosphorylation in presence of human semen prostatic acid phosphatase P1649 at pH 7.4 by HPLC. The note with it: isolated protein.
A short description of data set [8]: Solubility in DMA at 1.5 mg sonicated for 45 mins followed by centrifugation for 45 mins by UV/Vis spectroscopy. The conditions noted are these: 0.75 h. The class given is physicochemical. The essentials:
as §1

A short description of data set [9]: Solubility of the compound in 100% buffer at pH 7 at 1.5 mg sonicated for 45 mins followed by centrifugation for 45 mins by UV/Vis spectroscopy. Type of data set: physicochemical.
Data set [10] can be described thus: Solubility in ethanol at 1.5 mg sonicated for 45 mins followed by centrifugation for 45 mins by UV/Vis spectroscopy. Type of data set: physicochemical. The conditions noted are these: 0.75 h. The essentials:
as §1

Data set [11] is described as follows: Prodrug conversion assessed as 1 - [ S ] - ( Ch l o r ome t h y l ) - 5 - h y d r o x y - 3 - { { 5 - [ 5 - ( 3 -methyldithiopropionyl)indol-2-yl-carbonyl amino]indole-2-yl}- carbonyl}-1,2-dihydro-3H-benz[e]indole formation in presence of bovine liver alkaline phosphatase at pH 7.4. The class given is physicochemical. The conditions noted are these: cattle, isolated protein.

A short description of data set [12]: Cytotoxicity against human NAMALWA cells assessed as cell survival after 72 hrs in presence of bovine alkaline phosphatase by clonogenic assay. The class given is functional, cell-based. The conditions noted are these: NAMALVA. The procedure, abridged: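 Clonogenic assay: cells in RPMI 1640 with 10% heat-inactivated FBS were plated at 1000–5000 cells/well. Test agent (0–3 nM) was combined with alkaline phosphatase from bovine liver, and cells were exposed for 72 h. Colonies then grew for 7–10 days after plating and were stained with 0.2% crystal violet in 10% formalin/PBS. Surviving fraction is relative to untreated control wells.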

Data set [13] is described as follows: Prodrug activation assessed as enzyme-mediated compound dephosphorylation in presence of porcine intestine mucosa alkaline phosphatase P4002 at pH 7.4 by HPLC. The conditions noted are these: pig, isolated protein.
A short description of data set [14]: Prodrug activation assessed as enzyme-mediated compound dephosphorylation in presence of bovine liver alkaline phosphatase P7034 at pH 7.4 by HPLC. The conditions noted are these: cattle, isolated protein.
The nature of data set [15]: Prodrug conversion assessed as 5-(3-(Methyldisulfanyl)propanamido)-N-(2-((9aS)-4-oxo-2,4,9,9atetrahydro- 1H-benzo[e]cyclopropa[c]indole-2-carbonyl)-1H-indol- 5-yl)-1H-indole-2-carboxamide in cyclopropyl by HPLC analysis. The class given is physicochemical.
Data set [16] is described as follows: Prodrug conversion assessed as 1 - [ S ] - ( Ch l o r ome t h y l ) - 5 - h y d r o x y - 3 - { { 5 - [ 5 - ( 3 -methyldithiopropionyl)indol-2-yl-carbonyl amino]indole-2-yl}- carbonyl}-1,2-dihydro-3H-benz[e]indole formation in presence of porcine mucosa alkaline phosphatase at pH 7.4. The class given is physicochemical. The conditions noted are these: pig, isolated protein.

Data set [17] in a line: Prodrug activation assessed as enzyme-mediated compound dephosphorylation in presence of porcine kidney alkaline phosphatase P4439 at pH 7.4 by HPLC. The note with it: pig, isolated protein.
The nature of data set [18]: Solubility in hexane at 1.5 mg sonicated for 45 mins followed by centrifugation for 45 mins by UV/Vis spectroscopy. Type of data set: physicochemical. The conditions noted are these: 0.75 h. The essentials: as §1
Data set [19] can be described thus: Prodrug conversion assessed as 1-[S]-(Chloromethyl)-5-hydroxy-3-{{5-[5-(4-methyldithio-3,3- dimethyl butyryl)indol-2-yl-carbonyl amino]indole-2-yl}carbonyl}- 1,2-dihydro-3H-benz[e]indole formation in presence of bovine kidney alkaline phosphatase at pH 7.4. Type of data set: physicochemical. The conditions noted are these: cattle, isolated protein.
Data set [20] in a line: Prodrug conversion assessed as 1-[S]-(Chloromethyl)-5-hydroxy-3-{{5-[5-(4-methyldithio-3,3- dimethyl butyryl)indol-2-yl-carbonyl amino]indole-2-yl}carbonyl}- 1,2-dihydro-3H-benz[e]indole formation in presence of rabbit intestine alkaline phosphatase at pH 7.4. The class given is physicochemical. The note with it: in vitro.
The nature of data set [21]: Prodrug conversion assessed as 1-[S]-(Chloromethyl)-5-hydroxy-3-{{5-[5-(4-methyldithio-3,3- dimethyl butyryl)indol-2-yl-carbonyl amino]indole-2-yl}carbonyl}- 1,2-dihydro-3H-benz[e]indole formation in presence of bovine liver alkaline phosphatase at pH 7.4. The class given is physicochemical. The conditions noted are these: cattle, isolated protein.

pIC50: −log10 of the molar value. ≈ marks a conversion by molar mass, not a printed value.

These results are taken from ChEMBL document CHEMBL2157989, “Synthesis and biological evaluation of antibody conjugates of phosphate prodrugs of cytotoxic DNA alkylators for the targeted treatment of cancer” (J Med Chem, 2012).

For the molecule `CSSCCC(=O)Nc1ccc2[nH]c(C(=O)Nc3ccc4[nH]c(C(=O)N5C[C@@H](CCl)c6c5cc(OP(=O)(O)O)c5ccccc65)cc4c3)cc2c1`, the Drug metabolism entry in data set [1], in data set [5], in data set [7], in [11], in [13] and in data set [14] was “Active” in each case. Also, the Drug metabolism result in [15], in data set [16] and in data set [17] was “Active” in each case. Further, the solubility (in general, the concentration that dissolves in the medium under given conditions) in data set [2] was “Insoluble”; in data set [3] it was “soluble”; in [6] it was “soluble”; in [8], “soluble”; in [10], “Insoluble”; in data set [18], “Insoluble”. Besides, the values for the solubility at 0.75 h in data set [4] and in [9] were 4700 µM (≈ 3590 µg/mL) and 19 µM (≈ 14.5 µg/mL), respectively. For the same molecule, the negative logarithm of the IC50 (pIC50) (usually −log10 of the IC50, conventionally taken in molar units) in [12] was 10.52.

With `CSSC(C)(C)CCC(=O)Nc1ccc2[nH]c(C(=O)Nc3ccc4[nH]c(C(=O)N5C[C@@H](CCl)c6c5cc(OP(=O)(O)O)c5ccccc65)cc4c3)cc2c1`, the Drug metabolism result in [19], in data set [20], in data set [21], in data set [5], in [7] and in [11] was “Active” each time. In addition, the Drug metabolism result in data set [13], in [14], in data set [15] and in data set [17] was “Active” throughout. Further, the solubility entry in [2] was “Insoluble”; in [3] it was “soluble”; in data set [6], “soluble”; in data set [8], “soluble”; in data set [10], “Insoluble”; in data set [18], “Insoluble”. Also, the solubility at 0.75 h in data set [4] was found to be 4600 µM (≈ 3710 µg/mL); in [9], 19 µM (≈ 15.3 µg/mL). In addition, the pIC50 in data set [12] is 10.60.
